Calls of active or inactive are those of the source.
How the values were obtained:
Format in all cases: functional, organism-based
Candida albicans [1] = assay: Antifungal activity against Candida albicans ATCC 14053 at 198.1 uM after 48 hrs by CLSI method
Candida albicans [2] = assay: Antifungal activity against Candida albicans ATCC 60193 at 198.1 uM after 48 hrs by CLSI method
Outline: (§1)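 Candida inocula came from 24–72-h SD agar colonies suspended in saline. They were diluted by OD630 standard curve into RPMI 1640 (0.2% dextrose, 0.03% glutamine, 0.165 M MOPS, pH 7.0) to 1.5 × 10³ CFU/ml. Compounds were run as 11 twofold dilutions in 20% DMSO-saline, in duplicate, at 35°C for 48 h, with OD530 read before and after. Percent growth at the top concentration, IC50, MIC, and MFC (SD agar plating) were derived.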

Nakaseomyces glabratus [3] = assay: Antifungal activity against Candida glabrata ATCC 90030 at 198.1 uM after 48 hrs by CLSI method; outline: as §1
Aspergillus niger [4] = assay: Antifungal activity against Aspergillus niger ATCC 16404 at 198.1 uM after 48 hrs by CLSI method
Candida albicans [5] = assay: Antifungal activity against Candida albicans ATCC 14053 at 187.7 uM after 48 hrs by CLSI method
Candida albicans [6] = assay: Antifungal activity against Candida albicans ATCC 32354 at 187.7 uM after 48 hrs by CLSI method; outline: as §1
Candida albicans [7] = assay: Antifungal activity against Candida albicans ATCC 90028 at 187.7 uM after 48 hrs by CLSI method; outline: as §1
Nakaseomyces glabratus [8] = assay: Antifungal activity against Candida glabrata ATCC 90030 at 187.7 uM after 48 hrs by CLSI method; outline: as §1
Pichia kudriavzevii = assay: Antifungal activity against Candida krusei ATCC 6258 at 187.7 uM after 48 hrs by CLSI method
Outline: (§2)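 Yeast suspensions made from 3-5 colonies off 24-72 h SD agar plates in saline. They were diluted by OD630 standard curve in RPMI 1640 (0.2% dextrose, 0.03% glutamine, 0.165 M MOPS, pH 7.0) to 1.5 × 10³ CFU/ml. Twofold dilutions (11 concentrations, 20% DMSO-saline) run in duplicate. OD530 read before and after 35°C, 48 h. Line values are top test concentrations; no-growth endpoints give MIC/MFC.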

Candida parapsilosis = assay: Antifungal activity against Candida parapsilosis ATCC 22019 at 187.7 uM after 48 hrs by CLSI method; outline: as §2
Candida albicans [9] = assay: Antifungal activity against Candida albicans ATCC 60193 at 168.9 uM after 48 hrs by CLSI method; outline: as §1
Candida albicans [10] = assay: Antifungal activity against Candida albicans ATCC 32354 at 168.9 uM after 48 hrs by CLSI method; outline: as §1
Candida tropicalis [11] = assay: Antifungal activity against Candida tropicalis ATCC 750 at 168.9 uM after 48 hrs by CLSI method; outline: as §2
Cryptococcus neoformans = assay: Antifungal activity against Cryptococcus neoformans ATCC 90113 at 168.9 uM after 72 hrs by CLSI method
Outline: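 SD broth replaced RPMI because growth in RPMI was poor; other CLSI conditions were kept. Inoculum was 1.5 × 10³ CFU/ml from colonies on SD agar, checked by plating. Twofold serial dilutions (11 concentrations) in 20% DMSO-saline were tested in duplicate. OD530 was read before and after incubation at 35°C for 72 h. Percent growth gave IC50; the MIC is the lowest concentration with no detectable growth.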

Aspergillus fumigatus [12] = assay: Antifungal activity against Aspergillus fumigatus ATCC 204305 at 168.9 uM after 48 hrs by CLSI method
Aspergillus fumigatus [13] = assay: Antifungal activity against Aspergillus fumigatus ATCC 90906 at 168.9 uM after 48 hrs by CLSI method
Aspergillus niger [14] = assay: Antifungal activity against Aspergillus niger ATCC 16404 at 168.9 uM after 48 hrs by CLSI method
[15] = test system: Trichophyton mentagrophytes; assay: Antifungal activity against Trichophyton mentagrophytes ATCC MYA-4439 at 168.9 uM after 5 days by CLSI method
Trichophyton rubrum [16] = assay: Antifungal activity against Trichophyton rubrum ATCC 10218 at 168.9 uM after 5 days by CLSI method
Candida albicans [17] = assay: Antifungal activity against Candida albicans ATCC 60193 at 169.8 uM after 48 hrs by CLSI method; outline: as §1
Candida albicans [18] = assay: Antifungal activity against Fluconazole resistant Candida albicans isolate 17 at 169.8 uM after 48 hrs by CLSI method
Outline: (§3)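 Candida in CLSI broth microdilution. Saline colony suspension set to 1.5 × 10³ CFU/ml (final) in MOPS-buffered RPMI 1640, pH 7.0. Test agent given as twofold serial dilutions in 20% DMSO-saline, duplicate wells. 35°C for 48 h. Growth read as OD530 before and after incubation. Percent inhibition scored at the highest test concentration.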

Candida tropicalis [19] = assay: Antifungal activity against Candida tropicalis ATCC 750 at 169.8 uM after 48 hrs by CLSI method; outline: as §2
Aspergillus fumigatus [20] = assay: Antifungal activity against Aspergillus fumigatus ATCC 90906 at 169.8 uM after 48 hrs by CLSI method
Trichophyton rubrum [21] = assay: Antifungal activity against Trichophyton rubrum ATCC MYA-4438 at 169.8 uM after 5 days by CLSI method
Candida albicans [22] = assay: Antifungal activity against Fluconazole resistant Candida albicans isolate 17 at 9.4 uM after 48 hrs by CLSI method; outline: as §3
Nakaseomyces glabratus [23] = assay: Antifungal activity against Candida glabrata ATCC 90030 at 9.4 uM after 48 hrs by CLSI method; outline: as §3
Candida tropicalis [24] = assay: Antifungal activity against Candida tropicalis ATCC 750 at 9.4 uM after 48 hrs by CLSI method; outline: as §3
Aspergillus fumigatus [25] = assay: Antifungal activity against Aspergillus fumigatus ATCC 90906 at 9.4 uM after 48 hrs by CLSI method
Outline: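 Aspergillus growth on 1–6-week potato dextrose slants scraped and Miracloth-filtered. Inoculum sized by OD630 curve to 2.7 × 10⁴ CFU/ml (final) in 5% Alamar blue-RPMI 1640 (MOPS, pH 7.0). Duplicate twofold dilutions from 20% DMSO-saline. 35°C for 48 h. Fluorescence 544/590 nm read before and after. Percent inhibition taken at the highest test concentration.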

[26] = test system: Trichophyton mentagrophytes; assay: Antifungal activity against Trichophyton mentagrophytes ATCC MYA-4439 at 9.4 uM after 5 days by CLSI method
Outline: (§4)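 Trichophyton growth scraped from 1–6-week potato dextrose slants and filtered through Miracloth. Inoculum 2.7 × 10⁴ CFU/ml (final) in 5% Alamar blue-RPMI 1640 buffered with MOPS, pH 7.0. Duplicate twofold dilutions from 20% DMSO-saline. Incubated 35°C for 5 days. Fluorescence read at 544 nm excitation, 590 nm emission. Inhibition assessed at the highest test concentration.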

[27] = test system: Trichophyton mentagrophytes; assay: Antifungal activity against Trichophyton mentagrophytes ATCC 9533 at 9.4 uM after 5 days by CLSI method; outline: as §4
Trichophyton rubrum [28] = assay: Antifungal activity against Trichophyton rubrum ATCC MYA-4438 at 9.4 uM after 5 days by CLSI method; outline: as §4
Candida albicans [29] = assay: Antifungal activity against Candida albicans ATCC 60193 at 9.4 uM after 48 hrs by CLSI method; outline: as §3

Measured: Activity

CCCCCCCCCC#CCCCCC(=O)O
inactive: Candida albicans [1] | Candida albicans [2] | Nakaseomyces glabratus [3] | Aspergillus niger [4]

CCCCCCCCCCC#CCCCCC(=O)O
inactive: Candida albicans [5] | Candida albicans [6] | Candida albicans [7] | Nakaseomyces glabratus [8] | Pichia kudriavzevii | Candida parapsilosis

CCCCCC#CCC#CCC#CCC#CCCCC(=O)O
inactive: Candida albicans [9] | Candida albicans [10] | Candida tropicalis [11] | Cryptococcus neoformans | Aspergillus fumigatus [12] | Aspergillus fumigatus [13] | Aspergillus niger [14] | [15] | Trichophyton rubrum [16]

CCCCCCCCCCCCC#CCCCCC(=O)O [6-NONADECYNOIC ACID]
inactive: Candida albicans [17] | Candida albicans [18] | Candida tropicalis [19] | Aspergillus fumigatus [20] | Trichophyton rubrum [21]

CC(=O)N1CCN(c2ccc(OCC3COC(Cn4ccnc4)(c4ccc(Cl)cc4Cl)O3)cc2)CC1 (configuration not stated) [KETOCONAZOLE]
inactive: Candida albicans [22] | Nakaseomyces glabratus [23] | Candida tropicalis [24] | Aspergillus fumigatus [25] | [26] | [27] | Trichophyton rubrum [28] | Candida albicans [29]

From ChEMBL document CHEMBL1275449, “Potent in vitro antifungal activities of naturally occurring acetylenic acids” (Antimicrob Agents Chemother, 2008)
